{"source": "PubChem BioAssay", "note": "Activity calls are given as the source filed them.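 Rule for the calls, unless noted: active = viability at or below 10% of carrier control in both of two separate runs; inconclusive = viability at or below 10% in only one of the two runs; inactive = the rest.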"}
{"assay": "reduced viability of SK-BR-3 breast cancer cells – cell-based, 24 h, human, pilot screen (AID 572);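 note: compound exposure lasted between 18 and 24 h rather than exactly 24 h; 100% = carrier-treated control wells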", "settings": "SK-BR-3 viability, CellTiter-Glo luminescence, at 10 µM, stronger effect = lower value"}
{"smiles": "COc1ccccc1NC(=O)CSc1nnc(-c2ccncc2)o1", "viability": "108% (inactive)"}
{"smiles": "CCOc1ccc2oc(-c3ccccc3)c(C(=O)N3CCN(CCO)CC3)c2c1", "viability": "97.5% (inactive)"}
{"smiles": "O=S(=O)(NCC1CCCO1)c1ccc(S(=O)(=O)N2CCc3ccccc3C2)cc1", "note": "(stereo not given)", "viability": "90% (inactive)"}
{"smiles": "CCC(C(=O)Nc1ncccn1)(C(F)(F)F)C(F)(F)F", "viability": "86.5% (inactive)"}
{"smiles": "O=C(Cc1ccc(Br)cc1)N1CCCCCC1", "viability": "108% (inactive)"}
{"smiles": "Cc1ccc2cc(C(c3nnnn3CC3CCCO3)N3CCc4ccccc4C3)c(=O)[nH]c2c1", "note": "(stereo not given)", "viability": "87% (inactive)"}
{"smiles": "S=C(NCC1CCCO1)n1nnc2ccccc21", "note": "(stereo not given)", "viability": "121% (inactive)"}
{"smiles": "CO/C([O-])=N/c1c[n+](-c2ccc(C)cc2)no1", "viability": "100% (inactive)"}
{"smiles": "CNc1ccc(C(O)(C(F)(F)F)C(F)(F)F)cc1C(O)(C(F)(F)F)C(F)(F)F", "viability": "98% (inactive)"}
{"smiles": "COc1ccccc1-n1c(SCC(=O)Nc2ccc3c(c2)OCO3)nc2c(c1=O)SCC2", "viability": "82.5% (inactive)"}
{"smiles": "O=c1cc(C(F)F)oc2c1ccc1ccccc12", "viability": "93.5% (inactive)"}
{"smiles": "CCOc1cc(C2/C(=C(/O)c3ccc(OC(C)C)cc3)C(=O)C(=O)N2CCCOC)ccc1O", "note": "(stereo not given)", "viability": "91.5% (inactive)"}
{"smiles": "Cc1ccc(S(=O)(=O)Cn2nnnc2CN(Cc2ccco2)Cc2cccs2)cc1", "viability": "91.5% (inactive)"}
{"smiles": "Cc1c(NC(=O)c2ccc(COc3ccc4ccccc4c3)o2)c(=O)n(-c2ccccc2)n1C", "viability": "88.5% (inactive)"}
{"smiles": "COc1ccc(Cc2nc(-c3ccc(Br)cc3)no2)cc1", "viability": "72.5% (inactive)"}
{"smiles": "CC(CCc1ccccc1)NC(=O)c1ccc(Br)o1", "note": "(stereo not given)", "viability": "110% (inactive)"}
{"smiles": "O=C1CC(c2ccsc2)c2cc3c(cc2N1)OCCO3", "note": "(stereo not given)", "viability": "103% (inactive)"}
{"smiles": "CCCN1C(=O)c2cc(C(=O)O)ccc2C1O", "note": "(stereo not given)", "viability": "113% (inactive)"}
{"smiles": "Cc1ccccc1-c1nc2ccccc2c(=O)n1C1CCS(=O)(=O)C1", "note": "(stereo not given)", "viability": "96.5% (inactive)"}
{"smiles": "COC1CCCCC1NS(=O)(=O)c1ccccc1", "note": "(stereo not given)", "viability": "106% (inactive)"}
{"smiles": "CCOC(=O)N1CCN(Cc2nc3c(c(=O)[nH]c(=O)n3C)n2Cc2cc(C)ccc2C)CC1", "viability": "102% (inactive)"}
{"smiles": "O=C(NCC1COc2ccccc2O1)c1ccc(NC(=O)c2ccco2)cc1", "note": "(stereo not given)", "viability": "85.5% (inactive)"}
{"smiles": "COCCN(C(=O)CNC(=O)c1ccco1)C(C(=O)NC1CCCCC1)c1cccc(OC)c1", "note": "(stereo not given)", "viability": "96% (inactive)"}
{"smiles": "Cc1sc2ncnc(SCC(=O)N3CCCC3)c2c1C", "viability": "124% (inactive)"}
{"smiles": "CCC(C)(C)n1nnnc1C(c1ccc(OC)c(OC)c1)N1CCN(c2ccccc2)CC1", "note": "(stereo not given)", "viability": "85% (inactive)"}
{"smiles": "OC(CN1CCCCC1)Cn1c(C(F)(F)F)nc2ccccc21", "note": "(stereo not given)", "viability": "85.5% (inactive)"}
{"smiles": "O=C(CN(c1ccccc1)S(=O)(=O)c1ccccc1)N1CCN(Cc2ccc3c(c2)OCO3)CC1", "viability": "104% (inactive)"}
{"smiles": "COc1ccc(CC(=O)OCn2nnc3ccccc3c2=O)cc1", "viability": "101% (inactive)"}
{"smiles": "N#CC(C(=O)Nc1ccc(Cl)c(Cl)c1)=C1Nc2ccccc2N1", "viability": "90.5% (inactive)"}
{"smiles": "COc1ccc(C)cc1NC(=O)CN1CCN(S(=O)(=O)c2ccc(Cl)cc2)CC1", "viability": "81.5% (inactive)"}
{"smiles": "CCCCCn1c2nc3ccccc3nc2c2c(=O)n(CC(C)C)cnc21", "viability": "116% (inactive)"}
{"smiles": "CCn1ncc(C2=NOC(C(=O)Nc3ccc4c(c3)OCO4)C2)c1C", "note": "(stereo not given)", "viability": "95.5% (inactive)"}
{"smiles": "COc1ccc(CCNS(=O)(=O)c2ccc3c(c2)CCN3C(=O)CCC(=O)O)cc1OC", "viability": "104% (inactive)"}
{"smiles": "O=C(CS(=O)(=O)c1cn(Cc2ccc(Cl)cc2)c2ccccc12)N1CCOCC1", "viability": "84% (inactive)"}
{"smiles": "CCCS(=O)(=O)C(=C1Nc2ccccc2N1)S(=O)(=O)CCC", "viability": "105% (inactive)"}
{"smiles": "CCn1c(CCC(=O)Nc2nc3c(s2)CCCC3)nc2cc(S(=O)(=O)N(C)C)ccc21", "viability": "89.5% (inactive)"}
{"smiles": "Cc1nn(-c2ccccc2)c2c1C(O)n1c(nc3ccccc31)S2", "note": "(stereo not given)", "viability": "91% (inactive)"}
{"smiles": "CCSc1nc2ccccc2n1CCC(=O)O", "viability": "99% (inactive)"}
{"smiles": "COc1cccc(CN=CC2=C(O)CC(C)(C)CC2=O)c1OC", "viability": "106% (inactive)"}
{"smiles": "CCOC(=O)NC(=O)CSc1nnnn1-c1ccc(Cl)cc1", "viability": "86.5% (inactive)"}
{"assay": "HUVEC growth inhibition – cell-based, human, primary screen (AID 575;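 active = viability at or below 30% in both replicate assays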;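 note: 100% = median of untreated cell wells with 0.1% DMSO on each plate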)", "settings": "HUVEC proliferation, CellTiter-Glo luminescence, 72 h; at 10 µM; stronger effect = lower value", "in_short": "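system = HUVEC primary cells | amount = 1250 cells/well | buffer or medium = supplemented EBM, 2% fetal bovine serum | dosing = single-point 10 µM, DMSO 0.1% final | times = 72 h compound incubation | detection = CTG luminescence | read-out = % viability relative to median vehicle-well signal on each plate | control set = vehicle and MePR control wells | format = collagen-coated 384-well format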"}
{"smiles": "COc1ccccc1NC(=O)CSc1nnc(-c2ccncc2)o1", "viability": "111% (inactive)"}
{"smiles": "CCOc1ccc2oc(-c3ccccc3)c(C(=O)N3CCN(CCO)CC3)c2c1", "viability": "74.3% (inactive)"}
{"smiles": "O=S(=O)(NCC1CCCO1)c1ccc(S(=O)(=O)N2CCc3ccccc3C2)cc1", "note": "(stereo not given)", "viability": "94.9% (inactive)"}
{"smiles": "CCC(C(=O)Nc1ncccn1)(C(F)(F)F)C(F)(F)F", "viability": "95.7% (inactive)"}
{"smiles": "O=C(Cc1ccc(Br)cc1)N1CCCCCC1", "viability": "115% (inactive)"}
{"smiles": "Cc1ccc2cc(C(c3nnnn3CC3CCCO3)N3CCc4ccccc4C3)c(=O)[nH]c2c1", "note": "(stereo not given)", "viability": "105% (inactive)"}
{"smiles": "S=C(NCC1CCCO1)n1nnc2ccccc21", "note": "(stereo not given)", "viability": "66.2% (inactive)"}
{"smiles": "CO/C([O-])=N/c1c[n+](-c2ccc(C)cc2)no1", "viability": "109% (inactive)"}
{"smiles": "CNc1ccc(C(O)(C(F)(F)F)C(F)(F)F)cc1C(O)(C(F)(F)F)C(F)(F)F", "viability": "76.8% (inactive)"}
{"smiles": "COc1ccccc1-n1c(SCC(=O)Nc2ccc3c(c2)OCO3)nc2c(c1=O)SCC2", "viability": "85% (inactive)"}
{"smiles": "O=c1cc(C(F)F)oc2c1ccc1ccccc12", "viability": "74.8% (inactive)"}
{"smiles": "CCOc1cc(C2/C(=C(/O)c3ccc(OC(C)C)cc3)C(=O)C(=O)N2CCCOC)ccc1O", "note": "(stereo not given)", "viability": "103% (inactive)"}
{"smiles": "Cc1ccc(S(=O)(=O)Cn2nnnc2CN(Cc2ccco2)Cc2cccs2)cc1", "viability": "104% (inactive)"}
{"smiles": "Cc1c(NC(=O)c2ccc(COc3ccc4ccccc4c3)o2)c(=O)n(-c2ccccc2)n1C", "viability": "91.2% (inactive)"}
{"smiles": "COc1ccc(Cc2nc(-c3ccc(Br)cc3)no2)cc1", "viability": "92.8% (inactive)"}
{"smiles": "CC(CCc1ccccc1)NC(=O)c1ccc(Br)o1", "note": "(stereo not given)", "viability": "88.5% (inactive)"}
{"smiles": "O=C1CC(c2ccsc2)c2cc3c(cc2N1)OCCO3", "note": "(stereo not given)", "viability": "67.6% (inactive)"}
{"smiles": "CCCN1C(=O)c2cc(C(=O)O)ccc2C1O", "note": "(stereo not given)", "viability": "90.1% (inactive)"}
{"smiles": "Cc1ccccc1-c1nc2ccccc2c(=O)n1C1CCS(=O)(=O)C1", "note": "(stereo not given)", "viability": "108% (inactive)"}
{"smiles": "COC1CCCCC1NS(=O)(=O)c1ccccc1", "note": "(stereo not given)", "viability": "97.8% (inactive)"}
{"smiles": "CCOC(=O)N1CCN(Cc2nc3c(c(=O)[nH]c(=O)n3C)n2Cc2cc(C)ccc2C)CC1", "viability": "112% (inactive)"}
{"smiles": "O=C(NCC1COc2ccccc2O1)c1ccc(NC(=O)c2ccco2)cc1", "note": "(stereo not given)", "viability": "105% (inactive)"}
{"smiles": "COCCN(C(=O)CNC(=O)c1ccco1)C(C(=O)NC1CCCCC1)c1cccc(OC)c1", "note": "(stereo not given)", "viability": "88.1% (inactive)"}
{"smiles": "Cc1sc2ncnc(SCC(=O)N3CCCC3)c2c1C", "viability": "78.1% (inactive)"}
{"smiles": "CCC(C)(C)n1nnnc1C(c1ccc(OC)c(OC)c1)N1CCN(c2ccccc2)CC1", "note": "(stereo not given)", "viability": "90.2% (inactive)"}
{"smiles": "OC(CN1CCCCC1)Cn1c(C(F)(F)F)nc2ccccc21", "note": "(stereo not given)", "viability": "105% (inactive)"}
{"smiles": "O=C(CN(c1ccccc1)S(=O)(=O)c1ccccc1)N1CCN(Cc2ccc3c(c2)OCO3)CC1", "viability": "92.7% (inactive)"}
{"smiles": "COc1ccc(CC(=O)OCn2nnc3ccccc3c2=O)cc1", "viability": "90.5% (inactive)"}
{"smiles": "N#CC(C(=O)Nc1ccc(Cl)c(Cl)c1)=C1Nc2ccccc2N1", "viability": "36% (inactive)"}
{"smiles": "COc1ccc(C)cc1NC(=O)CN1CCN(S(=O)(=O)c2ccc(Cl)cc2)CC1", "viability": "74.7% (inactive)"}
{"smiles": "CCCCCn1c2nc3ccccc3nc2c2c(=O)n(CC(C)C)cnc21", "viability": "103% (inactive)"}
{"smiles": "CCn1ncc(C2=NOC(C(=O)Nc3ccc4c(c3)OCO4)C2)c1C", "note": "(stereo not given)", "viability": "108% (inactive)"}
{"smiles": "COc1ccc(CCNS(=O)(=O)c2ccc3c(c2)CCN3C(=O)CCC(=O)O)cc1OC", "viability": "88.6% (inactive)"}
{"smiles": "O=C(CS(=O)(=O)c1cn(Cc2ccc(Cl)cc2)c2ccccc12)N1CCOCC1", "viability": "105% (inactive)"}
{"smiles": "CCCS(=O)(=O)C(=C1Nc2ccccc2N1)S(=O)(=O)CCC", "viability": "93.4% (inactive)"}
{"smiles": "CCn1c(CCC(=O)Nc2nc3c(s2)CCCC3)nc2cc(S(=O)(=O)N(C)C)ccc21", "viability": "59.9% (inactive)"}
{"smiles": "Cc1nn(-c2ccccc2)c2c1C(O)n1c(nc3ccccc31)S2", "note": "(stereo not given)", "viability": "50.9% (inactive)"}
{"smiles": "CCSc1nc2ccccc2n1CCC(=O)O", "viability": "101% (inactive)"}
{"smiles": "COc1cccc(CN=CC2=C(O)CC(C)(C)CC2=O)c1OC", "viability": "101% (inactive)"}
{"smiles": "CCOC(=O)NC(=O)CSc1nnnn1-c1ccc(Cl)cc1", "viability": "104% (inactive)"}
